For assay [1], the target named is T1, Cannabinoid receptor 1 (Homo sapiens, UniProt P21554). As to the kind of experiment: Displacement of [3H]CP55940 from recombinant human CB1R expressed in CHO cell membranes incubated for 90 mins. Also noted: species or system Membrane. For orientation: Displacement assays read how much labelled ligand stays bound in the presence of the test substance.
Assay [2] addresses T2, Cannabinoid receptor 2 (Homo sapiens, UniProt P34972). As to the kind of experiment: Displacement of [3H]CP55940 from recombinant human CB2R expressed in CHO cell membranes incubated for 90 mins. Further details: species or system Membrane.
Assay [3] addresses T3, Fatty-acid amide hydrolase 1 (Homo sapiens, UniProt O00519).
T3 sequence (O00519 whole entry): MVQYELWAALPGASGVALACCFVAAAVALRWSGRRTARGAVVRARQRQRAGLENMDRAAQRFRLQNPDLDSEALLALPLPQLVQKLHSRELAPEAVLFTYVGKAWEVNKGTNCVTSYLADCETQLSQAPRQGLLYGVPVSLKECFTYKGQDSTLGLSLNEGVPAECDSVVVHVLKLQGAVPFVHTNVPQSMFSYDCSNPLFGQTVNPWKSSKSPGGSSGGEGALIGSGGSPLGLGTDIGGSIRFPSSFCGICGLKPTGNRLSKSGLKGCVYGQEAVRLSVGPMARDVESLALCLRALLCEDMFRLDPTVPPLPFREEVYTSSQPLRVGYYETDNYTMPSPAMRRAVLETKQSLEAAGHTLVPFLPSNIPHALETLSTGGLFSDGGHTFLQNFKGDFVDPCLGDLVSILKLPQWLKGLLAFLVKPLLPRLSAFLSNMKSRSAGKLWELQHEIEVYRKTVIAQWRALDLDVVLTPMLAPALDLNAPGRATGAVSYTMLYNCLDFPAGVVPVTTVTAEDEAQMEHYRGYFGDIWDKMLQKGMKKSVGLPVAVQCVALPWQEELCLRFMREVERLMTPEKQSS
As to the kind of experiment: Inhibition of FAAH in human U937 cells using [ethanolamine-1-3H]AEA as substrate preincubated for 15 mins followed by substrate addition and measured after 15 mins by liquid scintillation spectroscopy. In kind it is cell-based, U-937. In a few lines: (§1)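 Intact U937 cells, 10^6 per condition, pre-incubated with compound 15 min at 37 °C with shaking (screen at 10 μM; full curves for hits). Substrate: 1 μM AEA with 1 nM [3H]AEA (FAAH) or 10 μM 2-OG with 5 nM [3H]2-OG (MAGL), 15 min at 37 °C. Stopped with CHCl3:MeOH 1:1, aqueous tritium counted; mean ± SD, ≥3 experiments in triplicate.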

For another assay, the target named is T4, Monoglyceride lipase (Homo sapiens, UniProt Q99685).
T4 sequence (Q99685 whole entry): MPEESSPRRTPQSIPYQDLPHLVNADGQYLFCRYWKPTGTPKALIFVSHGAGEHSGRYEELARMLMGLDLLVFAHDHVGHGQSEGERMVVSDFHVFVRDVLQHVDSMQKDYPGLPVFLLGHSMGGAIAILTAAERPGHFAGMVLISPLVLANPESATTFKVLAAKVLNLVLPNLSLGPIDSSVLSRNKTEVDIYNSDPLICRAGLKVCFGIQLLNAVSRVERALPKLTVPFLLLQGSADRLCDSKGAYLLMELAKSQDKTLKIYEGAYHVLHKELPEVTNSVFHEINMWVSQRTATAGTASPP
As to the kind of experiment: Inhibition of MAGL in human U937 cells using [glycerol-1,2,3-3H]2-OG as substrate preincubated for 15 mins followed by substrate addition and measured after 15 mins by liquid scintillation spectroscopy. In kind it is cell-based, U-937. In a few lines:
as §1

The target of assay [4] is T5, Monoacylglycerol lipase ABHD6 (Homo sapiens, UniProt Q9BV23).
T5 sequence (Q9BV23 whole entry): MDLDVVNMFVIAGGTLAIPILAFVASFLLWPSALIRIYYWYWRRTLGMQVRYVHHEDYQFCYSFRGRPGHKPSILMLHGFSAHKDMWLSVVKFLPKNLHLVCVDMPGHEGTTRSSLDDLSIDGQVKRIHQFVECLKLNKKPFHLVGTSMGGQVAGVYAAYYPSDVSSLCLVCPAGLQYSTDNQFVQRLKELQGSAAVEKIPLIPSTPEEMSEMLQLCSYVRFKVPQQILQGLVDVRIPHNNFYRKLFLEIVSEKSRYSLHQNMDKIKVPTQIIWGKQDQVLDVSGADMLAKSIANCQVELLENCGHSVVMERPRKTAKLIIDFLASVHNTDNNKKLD
Kind of assay: Inhibition of human ABHD6 expressed in HEK293 cells using 2-OG as substrate preincubated for 30 mins followed by substrate addition and measured after 5 mins by liquid scintillation spectroscopy. In kind it is cell-based. In a few lines: (§2)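 Homogenates (40 µg) from HEK293 stably expressing hABHD6 or hABHD12 pre-incubated with compound 30 min at 37 °C in […], 0.1% BSA, pH 7.6; then 10 μM 2-OG for 5 min at 37 °C. Aqueous phase tritium counted after CHCl3:MeOH stop; no-enzyme blanks and non-transfected HEK293 hydrolysis subtracted. Controls WWL70 10 μM, THL 20 μM.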

For assay [5], the target named is T6, Lysophosphatidylserine lipase ABHD12 (Homo sapiens, UniProt Q8N2K0).
T6 sequence (Q8N2K0 whole entry): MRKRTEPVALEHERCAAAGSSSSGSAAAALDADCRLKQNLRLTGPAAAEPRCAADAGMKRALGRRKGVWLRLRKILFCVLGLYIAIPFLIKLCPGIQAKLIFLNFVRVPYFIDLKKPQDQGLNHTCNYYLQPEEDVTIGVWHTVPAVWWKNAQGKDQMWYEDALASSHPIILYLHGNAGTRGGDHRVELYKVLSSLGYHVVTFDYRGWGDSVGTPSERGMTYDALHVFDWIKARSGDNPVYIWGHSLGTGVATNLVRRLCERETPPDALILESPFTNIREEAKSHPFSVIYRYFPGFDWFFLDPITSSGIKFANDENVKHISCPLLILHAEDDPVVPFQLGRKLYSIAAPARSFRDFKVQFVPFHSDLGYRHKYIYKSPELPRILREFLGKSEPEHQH
Kind of assay: Inhibition of human ABHD12 expressed in HEK293 cells using 2-OG as substrate preincubated for 30 mins followed by substrate addition and measured after 5 mins by liquid scintillation spectroscopy. It counts as cell-based. In a few lines:
as §2

Assay [6] has as its target T1, Cannabinoid receptor 1. Kind of assay: Agonist activity at human CB1R expressed in CHO cell membranes after 90 mins by [35S]GTPgammaS assay. It counts as functional, Membrane. In short, it runs like this:
(§3)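 In-house CHO membranes expressing hCB1 or hCB2 (10 µg) in 50 mM Tris-HCl, 3 mM MgCl2, 0.2 mM EDTA, 100 mM NaCl, 0.5% fatty-acid-free BSA, pH 7.4, with 10 μM GDP and 0.1 nM [35S]GTPγS. Incubated 90 min at 30 °C; antagonist pre-incubated 30 min. Nonspecific binding with 10 μM GTPγS; bound label by filtration and counting; ≥3 experiments in triplicate.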

Assay [7] has as its target T2, Cannabinoid receptor 2. As to the kind of experiment: Agonist activity at human CB2R expressed in CHO cell membranes after 90 mins by [35S]GTPgammaS assay. It counts as functional, Membrane. In short, it runs like this:
as §3
(In general: GTPγS resists hydrolysis and so accumulates on activated G proteins.)

The species entered for the next assay is Homo sapiens. Kind of assay: Selectivity index, ratio of Ki for human CB1R expressed in CHO cell membranes to Ki for human CB2R expressed in CHO cell membranes. In kind it is cell-based.
For assay [8], the system named is Mus musculus. As to the kind of experiment: In vivo agonist activity at CB1R in BALB/c mouse assessed as reduction in body temperature at 5 mg/kg, ip measured after 1 hr by tetrad test. In kind it is functional, organism-based. In a few lines:
(§4)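 BALB/c mice given 5 mg/kg i.p. in DMSO (20 µL), tested 1 h later. Rectal temperature change from basal; catalepsy by bar test (4 cm bar, 120 s cut-off); locomotion by rotarod latency to fall at 4 rpm (120 s cut-off, 3 trials); analgesia by hot plate at 54-56 °C, first paw lick or shake. n = 5-20 per group.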

Assay [9] concerns the target T1, Cannabinoid receptor 1. As to the kind of experiment: Antagonist activity at human CB1R expressed in CHO cell membranes preincubated for 30 mins followed by GTPgammaS addition and measured after 90 mins by [35S]GTPgammaS assay. It counts as functional, Membrane. In a few lines: as §3
Assay [10] deals with T2, Cannabinoid receptor 2. Kind of assay: Inverse agonist activity at human CB2R expressed in CHO cell membranes after 90 mins by [35S]GTPgammaS assay. It counts as functional, Membrane. In a few lines:
as §3

For assay [11], the system named is Mus musculus. Kind of assay: In vivo agonist activity at CB1R in BALB/c mouse assessed as reduction in spontaneous locomotion at 5 mg/kg, ip measured after 1 hr by rotarod test. It counts as functional, organism-based. In short, it runs like this:
as §4
(In the rotarod test animals must keep their balance on a rotating rod.)

In assay [12] the test system is Mus musculus. Kind of assay: In vivo agonist activity at CB1R in BALB/c mouse assessed as catalpesy-like behaviour by measuring increase in immobility time at 5 mg/kg, ip measured after 1 hr by bar test. In kind it is functional, organism-based. In short, it runs like this: as §4
The subject of assay [13] is Mus musculus. As to the kind of experiment: In vivo agonist activity at CB1R in BALB/c mouse assessed as induction of analgesia at 5 mg/kg, ip measured after 1 hr by hotplate test. In kind it is functional, organism-based. In a few lines:
as §4

Assay [14] deals with Cannabinoid receptor 1 (Rattus norvegicus) (UniProt P20272). Kind of assay: Agonist activity at CB1R in Sprague-Dawley rat hippocampal synaptosomes assessed as inhibition of 4-AP evoked glutamate release at 10 uM preincubated for 8 mins followed by 4-AP addition by HPLC analysis. It counts as subcellular. To be noted: Hippocampus, filed as agonist. In a few lines: (§5)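 Rat (male Sprague Dawley, 200-250 g) hippocampal synaptosomes from Percoll gradient, superfused at 37 °C (0.5 ml/min); 4-AP 600 μM for 2 min. Compounds and antagonists (SR141716A, SR144528, 1 μM) added 8 min before 4-AP and kept during it; basal effects tested by 2-min exposure alone. Endogenous glutamate by HPLC as pmol/mg protein; overflow = stimulated minus basal in control chambers; n = 3–9, triplicate.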

Assay [15] has the same target. As to the kind of experiment: Agonist activity at CB1R in Sprague-Dawley rat hippocampal synaptosomes assessed as inhibition of 4-AP evoked glutamate release at 10 uM preincubated for 8 mins followed by 4-AP addition in presence of 1 uM CB2R antagonist, SR144528 by HPLC analysis. In kind it is subcellular. To be noted: Hippocampus, filed as agonist. In short, it runs like this: as §5

The structures appear in SMILES notation. Active and inactive are the calls of the source.

Usually Ki stands for the dissociation constant of the complex between target and ligand, obtained from inhibition or displacement. In general, IC50 refers to the concentration that gives 50% inhibition. Low values mean greater potency in that assay, high ones weaker potency in that assay. Usually EC50 stands for the concentration at which the effect is half-maximal. Read a high EC50 as a need for much substance.

T1 sequence (P21554 whole entry): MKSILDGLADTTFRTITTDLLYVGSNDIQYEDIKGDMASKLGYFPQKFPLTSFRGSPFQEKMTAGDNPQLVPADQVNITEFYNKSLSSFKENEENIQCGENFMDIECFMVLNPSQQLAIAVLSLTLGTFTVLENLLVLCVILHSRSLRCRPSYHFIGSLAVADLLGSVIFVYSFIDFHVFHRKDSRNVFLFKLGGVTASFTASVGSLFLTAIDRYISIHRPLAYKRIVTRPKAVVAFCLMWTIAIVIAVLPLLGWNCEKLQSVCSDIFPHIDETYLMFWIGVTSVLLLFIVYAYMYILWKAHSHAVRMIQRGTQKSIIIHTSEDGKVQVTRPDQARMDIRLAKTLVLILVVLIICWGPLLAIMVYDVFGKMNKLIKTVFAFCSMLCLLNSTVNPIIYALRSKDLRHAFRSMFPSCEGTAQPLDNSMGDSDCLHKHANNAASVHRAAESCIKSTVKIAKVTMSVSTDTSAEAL
T2 sequence (P34972 whole entry): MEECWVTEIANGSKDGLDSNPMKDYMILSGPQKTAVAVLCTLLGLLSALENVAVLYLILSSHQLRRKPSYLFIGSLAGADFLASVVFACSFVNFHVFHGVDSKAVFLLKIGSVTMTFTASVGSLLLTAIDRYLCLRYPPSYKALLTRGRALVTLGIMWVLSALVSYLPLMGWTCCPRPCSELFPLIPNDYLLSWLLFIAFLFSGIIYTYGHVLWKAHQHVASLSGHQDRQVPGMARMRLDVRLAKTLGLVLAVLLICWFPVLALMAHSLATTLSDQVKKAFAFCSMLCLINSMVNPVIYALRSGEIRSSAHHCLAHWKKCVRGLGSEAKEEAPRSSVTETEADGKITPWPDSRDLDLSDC
Chain of Cannabinoid receptor 1 (Rattus norvegicus) (P20272 whole entry, the tested form may be a part): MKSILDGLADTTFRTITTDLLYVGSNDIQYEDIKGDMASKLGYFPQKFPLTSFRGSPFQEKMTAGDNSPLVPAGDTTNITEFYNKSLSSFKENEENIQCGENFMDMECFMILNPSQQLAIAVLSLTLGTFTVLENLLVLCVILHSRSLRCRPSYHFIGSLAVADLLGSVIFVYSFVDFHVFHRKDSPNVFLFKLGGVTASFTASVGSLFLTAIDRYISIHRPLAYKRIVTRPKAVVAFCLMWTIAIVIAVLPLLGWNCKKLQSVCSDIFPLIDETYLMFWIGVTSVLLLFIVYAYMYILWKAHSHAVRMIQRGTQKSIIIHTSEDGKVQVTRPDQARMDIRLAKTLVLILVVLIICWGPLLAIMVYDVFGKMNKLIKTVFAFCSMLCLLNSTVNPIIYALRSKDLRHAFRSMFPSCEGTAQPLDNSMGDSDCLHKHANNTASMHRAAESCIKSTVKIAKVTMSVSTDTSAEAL

`Cc1nc(OCc2ccc(F)cc2)c(C(=O)NC2CCCCCC2)cc1Br`: the Ki on Cannabinoid receptor 1 [1] amounted to 76.1 nM; on Cannabinoid receptor 2 [2], 1.5 nM. Besides, the IC50 in assay [3] was above 10000 nM; against Monoglyceride lipase it was above 10000 nM; in [4] it was above 10000 nM; in [5], 2100 nM. Moreover, the EC50 is 586 nM on Cannabinoid receptor 1 [6] and 31.6 nM on Cannabinoid receptor 2 [7].

Consider `Cc1ccc(C(=O)NC2CCCCCC2)c(OCc2ccc(F)cc2)n1`, for which the Ki on Cannabinoid receptor 1 [1] was 16.6 nM; at Cannabinoid receptor 2 [2], 33.9 nM. Besides, the IC50 (in assay [3]; against Monoglyceride lipase; in [4]; in [5]) was above 10000 nM each time. In addition, the EC50 at Cannabinoid receptor 1 [6] worked out at 86.2 nM; at Cannabinoid receptor 2 [7], 11.6 nM. In the assay listed under Homo sapiens, the Ratio Ki is 0.49.

As for `Cc1c(F)cc(C(=O)NC2CCCCCC2)c(=O)n1Cc1ccc(F)cc1`, the Ki on Cannabinoid receptor 1 [1] stood at 4.9 nM; at Cannabinoid receptor 2 [2], 5.7 nM. Further, the half-inhibitory concentration (IC50) (in assay [3]; at Monoglyceride lipase; in [4]; in assay [5]) was above 10000 nM each time. Besides, the figures for the EC50 on Cannabinoid receptor 1 [6] and on Cannabinoid receptor 2 [7] were 43.2 nM and 24.4 nM, respectively. Further, the Ratio Ki in the assay listed under Homo sapiens is 0.86.

Consider `Cc1c(-c2ccccc2)cc(C(=O)NC2CCCCCC2)c(=O)n1Cc1ccc(F)cc1`, for which the outcome in the assay with Mus musculus [8], in the assay with Mus musculus [11], with Mus musculus [12] and in the assay with Mus musculus [13] was inactive. For the same compound, the figures for the inhibition constant Ki at Cannabinoid receptor 1 [1] and on Cannabinoid receptor 2 [2] were 176 nM and 5.7 nM, respectively. For the same compound, the half-inhibitory concentration (IC50) in assay [3] is 560 nM; against Monoglyceride lipase, above 10000 nM; in assay [4], above 10000 nM; in [5] it was above 10000 nM. For the same compound, the EC50 on Cannabinoid receptor 1 [9] is 0.36 nM; at Cannabinoid receptor 2 [10], 17 nM.

With `Cc1c(Br)cc(C(=O)NC2CCNCC2)c(=O)n1Cc1ccc(F)cc1`, the Ki at Cannabinoid receptor 1 [1] and on Cannabinoid receptor 2 [2] was above 10000 nM in each case. Moreover, the IC50 (in assay [3]; against Monoglyceride lipase; in assay [4]; in assay [5]) was above 10000 nM each time.

In the case of `CCCCC/C=C\C/C=C\C/C=C\C/C=C\CCCC(=O)NCCCl`, the result in assay [14] and in [15] was Active.

(Values after ChEMBL document CHEMBL4706601, “The endocannabinoid system dual-target ligand N-cycloheptyl-1,2-dihydro-5-bromo-1-(4-fluorobenzyl)-6-methyl-2-oxo-pyridine-3-carboxamide improves disease severity in a mouse model of multiple sclerosis” (Eur J Med Chem, 2020).)
